Converted amounts (≈) assume the structure as drawn.
Assays:
Type in all cases: functional
[1] = Antifungal activity against Fusarium oxysporum NCIM 1332 by standard agar method
Outline: (§1)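 MICs determined by standard agar method; DMSO as solvent control.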

Staphylococcus aureus [2] = test: Growth inhibition of Staphylococcus aureus NCIM 2010 at 30 ug/ml measured after 12 hrs relative to control; conditions: NCIM 2010, 12 h, read-out: GI
Outline: (§2)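 Bacteria grown in LB at 37 °C and 180 rpm to OD 1. Compounds added to wells, then 0.1% inoculum of 1 OD culture (620 nm). Growth read as OD at 620 nm after 8 h for gram-negative and after 12 h for gram-positive strains.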

Bacillus subtilis [3] = test: Growth inhibition of Bacillus subtilis NCIM 2079 at 30 ug/ml measured after 12 hrs relative to control; conditions: NCIM 2079, 12 h, read-out: GI; outline: as §2
Staphylococcus aureus [4] = test: Growth inhibition of Staphylococcus aureus NCIM 2010 at 10 ug/ml measured after 12 hrs relative to control; conditions: NCIM 2010, 12 h, read-out: GI; outline: as §2
Staphylococcus aureus [5] = test: Growth inhibition of Staphylococcus aureus NCIM 2010 at 3 ug/ml measured after 12 hrs relative to control; conditions: NCIM 2010, 12 h, read-out: GI; outline: as §2
Bacillus subtilis [6] = test: Growth inhibition of Bacillus subtilis NCIM 2079 at 10 ug/ml measured after 12 hrs relative to control; conditions: NCIM 2079, 12 h, read-out: GI; outline: as §2
Bacillus subtilis [7] = test: Growth inhibition of Bacillus subtilis NCIM 2079 at 3 ug/ml measured after 12 hrs relative to control; conditions: NCIM 2079, 12 h, read-out: GI; outline: as §2
Escherichia coli [8] = test: Growth inhibition of Escherichia coli NCIM 2688 at 30 ug/ml measured after 8 hrs relative to control; conditions: NCIM 2688, 8 h, read-out: GI; outline: as §2
Escherichia coli [9] = test: Growth inhibition of Escherichia coli NCIM 2688 at 10 ug/ml measured after 8 hrs relative to control; conditions: NCIM 2688, 8 h, read-out: GI; outline: as §2
Escherichia coli [10] = test: Growth inhibition of Escherichia coli NCIM 2688 at 3 ug/ml measured after 8 hrs relative to control; conditions: NCIM 2688, 8 h, read-out: GI; outline: as §2
Pseudomonas fluorescens [11] = test: Growth inhibition of Pseudomonas fluorescens NCIM 2036 at 30 ug/ml measured after 8 hrs relative to control; conditions: NCIM 2036, 8 h, read-out: GI; outline: as §2
Pseudomonas fluorescens [12] = test: Growth inhibition of Pseudomonas fluorescens NCIM 2036 at 10 ug/ml measured after 8 hrs relative to control; conditions: NCIM 2036, 8 h, read-out: GI; outline: as §2
Pseudomonas fluorescens [13] = test: Growth inhibition of Pseudomonas fluorescens NCIM 2036 at 3 ug/ml measured after 8 hrs relative to control; conditions: NCIM 2036, 8 h, read-out: GI; outline: as §2
Escherichia coli [14] = test: Antibacterial activity against Escherichia coli NCIM 2688 measured after 8 hrs; conditions: NCIM 2688, 8 h; outline: as §2
Pseudomonas fluorescens [15] = test: Antibacterial activity against Pseudomonas fluorescens NCIM 2036 measured after 8 hrs; conditions: NCIM 2036, 8 h; outline: as §2
Staphylococcus aureus [16] = test: Antibacterial activity against of Staphylococcus aureus NCIM 2010 measured after 12 hrs; conditions: NCIM 2010, 12 h; outline: as §2
Bacillus subtilis [17] = test: Antibacterial activity against Bacillus subtilis NCIM 2079 measured after 12 hrs; conditions: NCIM 2079, 12 h; outline: as §2
[18] = test system: Mycobacterium tuberculosis; test: Growth inhibition of Mycobacterium bovis BCG ATCC 35743 at dormant stage at 30 ug/ml measured after 12 days by nitrate reductase dye based two fold dilution method relative to control; conditions: BCG str. ATCC 35743, 288 h, read-out: GI
Outline: (§3)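 M. bovis BCG was grown in Dubos medium and assayed in Mycobacterium pheli minimal medium (pH 6.6), with compounds from DMSO stocks. Incubation lasted 8 days for active and 12 days for dormant cultures. Viability was read by nitrate reductase at 540 nm against cell-free blanks, with vehicle set as 100% growth. Primary screen was at 30, 10 and 3 µg/ml, in triplicate, mean ± SD. MIC was taken from dose-response curves.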

[19] = test system: Mycobacterium tuberculosis; test: Growth inhibition of Mycobacterium bovis BCG ATCC 35743 at dormant stage at 10 ug/ml measured after 12 days by nitrate reductase dye based two fold dilution method relative to control; conditions: BCG str. ATCC 35743, 288 h, read-out: GI; outline: as §3
[20] = test system: Mycobacterium tuberculosis; test: Growth inhibition of Mycobacterium bovis BCG ATCC 35743 at dormant stage at 3 ug/ml measured after 12 days by nitrate reductase dye based two fold dilution method relative to control; conditions: BCG str. ATCC 35743, 288 h, read-out: GI; outline: as §3
[21] = test system: Mycobacterium tuberculosis; test: Growth inhibition of Mycobacterium bovis BCG ATCC 35743 at active stage measured after 8 days by nitrate reductase dye based two fold dilution method; conditions: BCG str. ATCC 35743, 192 h; outline: as §3
[22] = test system: Mycobacterium tuberculosis; test: Growth inhibition of Mycobacterium tuberculosis H37Ra ATCC 25177 at dormant stage measured after 12 days by XTT dye based two fold dilution method; conditions: H37Ra ATCC 25177, 288 h
Outline: (§4)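 MTB H37Ra was grown in Dubos medium, then exposed in Mycobacterium pheli minimal medium (pH 6.6) to compounds dissolved in DMSO. The assay ended on day 8 (active) or day 12 (dormant). Viable cells were measured by XTT reduction menadione assay at 470 nm, blank-corrected, relative to vehicle control. Triplicates were expressed as mean ± SD. MIC came from dose-response curves.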

[23] = test system: Mycobacterium tuberculosis; test: Growth inhibition of Mycobacterium bovis BCG ATCC 35743 at dormant stage measured after 12 days by nitrate reductase dye based two fold dilution method; conditions: BCG str. ATCC 35743, 288 h; outline: as §3
[24] = test system: Mycobacterium tuberculosis; test: Growth inhibition of Mycobacterium tuberculosis H37Ra ATCC 25177 at active stage measured after 8 days by XTT dye based two fold dilution method; conditions: H37Ra ATCC 25177, 192 h; outline: as §4
Candida albicans = test: Antifungal activity against Candida albicans NCIM 3471 by standard agar method; outline: as §1
Aspergillus flavus = test: Antifungal activity against Aspergillus flavus NCIM 539 by standard agar method; outline: as §1
Aspergillus niger = test: Antifungal activity against Aspergillus niger NCIM 1196 by standard agar method; outline: as §1
[25] = Antifungal activity against Cryptococcus neoformans NCIM 576 by standard agar method; outline: as §1

SMILES	MIC [1] [µg/mL]	inhibition of growth at 30 µg/mL (Staphylococcus aureus [2]) [%]	inhibition of growth at 30 µg/mL (Bacillus subtilis [3]) [%]	inhibition of growth at 10 µg/mL (Staphylococcus aureus [4]) [%]	inhibition of growth at 3 µg/mL (Staphylococcus aureus [5]) [%]	inhibition of growth at 10 µg/mL (Bacillus subtilis [6]) [%]	inhibition of growth at 3 µg/mL (Bacillus subtilis [7]) [%]	inhibition of growth at 30 µg/mL (Escherichia coli [8]) [%]	inhibition of growth at 10 µg/mL (Escherichia coli [9]) [%]	inhibition of growth at 3 µg/mL (Escherichia coli [10]) [%]	inhibition of growth at 30 µg/mL (Pseudomonas fluorescens [11]) [%]	inhibition of growth at 10 µg/mL (Pseudomonas fluorescens [12]) [%]	inhibition of growth at 3 µg/mL (Pseudomonas fluorescens [13]) [%]	MIC (Escherichia coli [14]) [µg/mL]	MIC (Pseudomonas fluorescens [15]) [µg/mL]	MIC (Staphylococcus aureus [16]) [µg/mL]	MIC (Bacillus subtilis [17]) [µg/mL]	inhibition of growth at 30 µg/mL [18] [%]	inhibition of growth at 10 µg/mL [19] [%]	inhibition of growth at 3 µg/mL [20] [%]	other results
Cc1ccc2nc(Cl)c(/C=C3\SC(=S)NC3=O)cc2c1	100 (≈ 312 µM)	-44	-16.6	-30.8	-49.2	-3.58	-8.73	-7.51	-6.34	-7.51	18.4	17.5	23.9	> 30	> 30	> 30	> 30	-24.3	-18.4	-19.3	IC50 [21]: > 30 µg/mL; IC90 [21]: > 30 µg/mL; IC50 [22]: > 30 µg/mL; IC90 [22]: > 30 µg/mL; IC50 [23]: > 30 µg/mL; IC90 [23]: > 30 µg/mL; IC50 [24]: > 30 µg/mL; IC90 [24]: > 30 µg/mL; MIC (Candida albicans): 175 µg/mL (≈ 545 µM); MIC (Aspergillus flavus): 125 µg/mL (≈ 390 µM); MIC (Aspergillus niger): 125 µg/mL (≈ 390 µM); MIC [25]: 150 µg/mL (≈ 468 µM)
Cc1ccc2cc(/C=C3\SC(=S)NC3=O)c(Cl)nc2c1	100 (≈ 312 µM)	6.45	-9.15	-4.88	-13.7	-4.08	-2.83	12.9	11.3	13.8	12.2	27.1	-8.82	> 30	> 30	> 30	> 30	11.4	15	11.4	IC50 [21]: > 30 µg/mL; IC90 [21]: > 30 µg/mL; IC50 [22]: > 30 µg/mL; IC90 [22]: > 30 µg/mL; IC50 [23]: > 30 µg/mL; IC90 [23]: > 30 µg/mL; IC50 [24]: > 30 µg/mL; IC90 [24]: > 30 µg/mL; MIC (Candida albicans): 100 µg/mL (≈ 312 µM); MIC (Aspergillus flavus): 50 µg/mL (≈ 156 µM); MIC (Aspergillus niger): 75 µg/mL (≈ 234 µM); MIC [25]: 50 µg/mL (≈ 156 µM)
O=C(O)CN1C(=O)/C(=C/c2cc3cc(Cl)ccc3nc2Cl)SC1=S	150 (≈ 376 µM)	-32.2	1.23	3.88	-1.15	-12.6	-4.86	-14	-12.4	-12.7	-2.12	-1.23	-72.5	> 30	> 30	> 30	> 30	9.92	2.07	-9.46	IC50 [21]: > 30 µg/mL; IC90 [21]: > 30 µg/mL; IC50 [22]: > 30 µg/mL; IC90 [22]: > 30 µg/mL; IC50 [23]: > 30 µg/mL; IC90 [23]: > 30 µg/mL; IC50 [24]: > 30 µg/mL; IC90 [24]: > 30 µg/mL; MIC (Candida albicans): 125 µg/mL (≈ 313 µM); MIC (Aspergillus flavus): 150 µg/mL (≈ 376 µM); MIC (Aspergillus niger): 100 µg/mL (≈ 250 µM); MIC [25]: 125 µg/mL (≈ 313 µM)
